Experimental data: ChEMBL document CHEMBL1240384, “Inhibition of Porphyromonas gingivalis biofilm by oxantel” (2010)
Values after ≈ are worked out from the molar mass of the structure shown. Values joined by “and” are separate entries in the source; they are usually repeats but may differ in a detail not shown here. Equal values may be shown once. Active and inactive are the calls of the source. No cut-off for these calls is given here.

Columns and labels:
Format in all cases: functional
Porphyromonas gingivalis [1] = test: Antimicrobial activity against Porphyromonas gingivalis assessed as reduction in surface area of substratum occupied by cells at 12.5 uM after 18 hrs; design: scale not given: the % may be the effect or the level left
In short: (§1)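 Three-channel flow cell inoculated with 1 ml of exponential ATCC 33277 culture at 5 × 10^8 cells/ml, left 1 h, then fed 0.2 ml/min of 5×-diluted supplemented brain heart infusion. At 18 h, 1 ml of 12.5 or 125 μM compound in sterile water (water control) was injected per channel for 30 min, followed by a 10 min medium wash. BacLight in situ, CLSM (63×, 2 μm sections, 488/568 nm), five random images per replicate, COMSTAT analysis; mean ± SD of three biological replicates.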

Porphyromonas gingivalis [2] = test: Antimicrobial activity against Porphyromonas gingivalis assessed as reduction in average number of microcolonies at 12.5 uM after 18 hrs; in short: as §1
Porphyromonas gingivalis [3] = test: Antimicrobial activity against Porphyromonas gingivalis assessed as surface area/biovolume ratio at 12.5 uM after 18 hrs; in short: as §1
Porphyromonas gingivalis [4] = test: Antimicrobial activity against Porphyromonas gingivalis assessed as reduction in thickness of biofilm at 12.5 uM after 18 hrs; in short: as §1
Porphyromonas gingivalis [5] = test: Antimicrobial activity against Porphyromonas gingivalis assessed as reduction in average number of microcolony area at 12.5 uM after 18 hrs; in short: as §1
Porphyromonas gingivalis [6] = test: Antimicrobial activity against Porphyromonas gingivalis assessed as reduction in biovolume at 12.5 uM after 18 hrs; in short: as §1
Porphyromonas gingivalis [7] = test: Antimicrobial activity against Porphyromonas gingivalis W50 assessed as mean generation time at 62.5 uM
In short: (§2)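 Planktonic growth of P. gingivalis ATCC 33277 (fimbriated) and W50 (afimbriated) in 96-well plates, starting inoculum ~5.0 × 10^7 CFU per well. MIC determined, and mean generation time measured with DMSO alone or with drug at 31.25 and 62.5 μM. MGT differences were tested at P < 0.05.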

Porphyromonas gingivalis [8] = test: Antimicrobial activity against Porphyromonas gingivalis W50 assessed as mean generation time at 31.25 uM; in short: as §2
Porphyromonas gingivalis [9] = test: Antimicrobial activity against Porphyromonas gingivalis W50; in short: as §2
Porphyromonas gingivalis [10] = test: Antimicrobial activity against Porphyromonas gingivalis ATCC 33277 assessed as thickness of biofilm at 12.5 uM after 18 hrs by confocal laser scanning microscopy; in short: as §1
Porphyromonas gingivalis [11] = test: Antimicrobial activity against Porphyromonas gingivalis ATCC 33277; in short: as §2
Porphyromonas gingivalis [12] = test: Antimicrobial activity against Porphyromonas gingivalis ATCC 33277 assessed as mean generation time at 62.5 uM; in short: as §2
Porphyromonas gingivalis [13] = test: Antimicrobial activity against Porphyromonas gingivalis ATCC 33277 assessed as reduction of biofilm formation after 24 hrs
In short: (§3)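 Static 96-well biofilm model with P. gingivalis ATCC 33277, grown 24 h with drug. Biofilm mass was quantified by crystal violet. Results are means of 12 replicates, compared with untreated and DMSO controls by one-way ANOVA with Scheffe multiple comparison.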

Porphyromonas gingivalis [14] = test: Antimicrobial activity against Porphyromonas gingivalis ATCC 33277 assessed as reduction of biofilm formation at 0.1 uM after 24 hrs; in short: as §3
Porphyromonas gingivalis [15] = test: Antimicrobial activity against Porphyromonas gingivalis ATCC 33277 assessed as reduction of biofilm formation at 125 uM after 24 hrs; in short: as §3
Porphyromonas gingivalis [16] = test: Antimicrobial activity against Porphyromonas gingivalis ATCC 33277 assessed as thickness of biofilm at 125 uM after 18 hrs by confocal laser scanning microscopy; in short: as §1
Porphyromonas gingivalis [17] = test: Antimicrobial activity against Porphyromonas gingivalis assessed as reduction in surface area of substratum occupied by cells at 125 uM after 18 hrs; design: scale not given: the % may be the effect or the level left; in short: as §1
Porphyromonas gingivalis [18] = test: Antimicrobial activity against Porphyromonas gingivalis ATCC 33277 assessed as mean generation time at 31.25 uM; in short: as §2

| MIC (Porphyromonas gingivalis [9]) | MIC (Porphyromonas gingivalis [11]) | SMILES | Activity (Porphyromonas gingivalis [1]) | Activity (Porphyromonas gingivalis [2]) | Activity (Porphyromonas gingivalis [3]) | Activity (Porphyromonas gingivalis [4]) | Activity (Porphyromonas gingivalis [5]) | Activity (Porphyromonas gingivalis [6]) | Activity (Porphyromonas gingivalis [7]) | Activity (Porphyromonas gingivalis [8]) | Activity (Porphyromonas gingivalis [10]) | Activity (Porphyromonas gingivalis [12]) | Activity (Porphyromonas gingivalis [13]) | Activity (Porphyromonas gingivalis [14]) | Activity (Porphyromonas gingivalis [15]) | Activity (Porphyromonas gingivalis [16]) | Activity (Porphyromonas gingivalis [17]) | Activity (Porphyromonas gingivalis [18]) |
| --- | --- | --- | --- | --- | --- | --- | --- | --- | --- | --- | --- | --- | --- | --- | --- | --- | --- | --- |
| – | – | Cc1ncc([N+](=O)[O-])n1CCO [METRONIDAZOLE] | 27.4% | 23.7 count | 1.63 µm2/µm3 | 2.17 µm | 102 µm2 | 2.19 µm3/µm2 | – | – | – | – | – | – | – | – | – | – |
| 2800 µM (≈ 617 µg/mL) | – | Cc1ccsc1/C=C/C1=NCCCN1C [MORANTEL] | – | – | – | – | – | – | 11.3 h | 11 h | – | – | – | – | – | – | – | – |
| 112 µM (≈ 24.2 µg/mL) | 125 µM (≈ 27 µg/mL) | CN1CCCN=C1/C=C/c1cccc(O)c1 [OXANTEL] | 33.2% | 18.3 count | 2.31 µm2/µm3 | 0.83 µm | 124 µm2 | 1.44 µm3/µm2 | 23.8 h | 19.2 h | Active | 24 h | Dose-dependent effect | Active | Active | Active | 23.8% and 27% | 10 h |
| > 3000 µM | – | c1ccc2[nH]c(-c3cscn3)nc2c1 [THIABENDAZOLE] | – | – | – | – | – | – | 6.2 h | 6.8 h | – | – | – | – | – | – | – | – |
